Calls of active or inactive are those of the source. The calls are words filed in the database; no cut-off is given here.
Organism: Mus musculus
Assay: Mouse behavior activity was determined; Dwk=Depressant Weak
Type: functional, organism-based
Conditions: not given
How it was run: (§1)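 Male Simonsen (ICR) fBR mice, 18-24 g, groups of three, given 3, 10, 30, 100, 300 or 1000 mg/kg ip as aqueous solution and observed for behavioral profile; deaths followed up to 7 days.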
For `COC(=O)NC1=NC(c2cc(F)ccc2F)CN1` (configuration not stated), the Mouse behavior activity was “Depressant - weak”. In the case of `COC(=O)NC1=NC2c3ccccc3CC2N1` (configuration not stated), the Mouse behavior activity is reported as “Depressant Weak”. In the case of `COC(=O)NC1=NC(c2cc(C)ccc2C)CN1` (configuration not stated), the Mouse behavior activity is reported as “Depressant - weak”.

Organism: Mus musculus
Assay: Evaluated for antagonism of reserpine induced hypothermia;I= Inactive
Type: functional, organism-based
Conditions: not given
How it was run: (§2)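 Male HLa (ICR) BR mice, 18-24 g, in groups of eight; reserpine 5 mg/kg ip given 2 h before oral test compound as aqueous solution. Rectal temperature taken hourly; 1-4-h hypothermia assessed by analysis of variance.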
With `CCOC(=O)NC1=NCC2c3ccccc3CCN12` (configuration not stated) the HYPO was “inactive”. In the case of `COC(=O)NC1=NC(c2ccc3c(c2)OCO3)CN1` (configuration not stated), the HYPO is reported as “inactive”. For `COC(=O)NC1=NC2c3ccccc3CC2N1` (configuration not stated), the HYPO was “inactive”. With `COC(=O)NC1=NC(c2cc(C)ccc2C)CN1` (configuration not stated) the HYPO was “inactive”.

Organism: Mus musculus
Assay: Mouse behavior activity was determined; Dwk= Depressant Weak.
Type: functional, organism-based
Conditions: not given
How it was run: as §1
With `COC(=O)NC1=NC(c2cccc(Cl)c2)CN1` (configuration not stated) the Mouse behavior activity was “Depressant - weak”.

System: not listed separately
Assay: Lethal dose in mouse, in groups of ten
Type: toxicity, organism-based
Conditions: in vivo
Work on `CCOC(=O)NC1=NC(c2ccc(F)cc2)CN1C` (configuration not stated) yielded an LD50 of 200 mg/kg. With `CCOC(=O)NC1=NCC2c3ccccc3CCN12` (configuration not stated) the LD50 was 200 mg/kg. For `COC(=O)NC1=NCC(c2cccc(Cl)c2)N1C` (configuration not stated), the LD50 was 200 mg/kg. With `COC(=O)NC1=NC(c2cccc(Cl)c2)CN1` (configuration not stated) the LD50 was 300 mg/kg. For `CCOc1ccccc1OCC1CNCCO1` (configuration not stated) [VILOXAZINE], the LD50 was 200 mg/kg. `COC(=O)NC1=NC(c2cc(Br)ccc2Br)CN1C` (configuration not stated) gave an LD50 of 500 mg/kg. `COC(=O)NC1=NC(c2ccc3c(c2)OCO3)CN1` (configuration not stated) showed an LD50 of 200 mg/kg. Work on `CCC(=O)NC1=NC(c2ccccc2)CN1` (configuration not stated) yielded an LD50 of 500 mg/kg. With `COC(=O)NC1=NC(c2cc(F)ccc2F)CN1` (configuration not stated) the LD50 was greater than 300 mg/kg. `COC(=O)NC1=NC2c3ccccc3CC2N1` (configuration not stated) gave an LD50 of 700 mg/kg. `COC(=O)NC1=NC(c2cccc(Br)c2)CN1` (configuration not stated) gave an LD50 of 300 mg/kg. Compound `COC(=O)NC1=NCC(c2ccccc2)N1C` (configuration not stated) has an LD50 of 200 mg/kg. With `COC(=O)NC1=NC(c2cc(C)ccc2C)CN1` (configuration not stated) the LD50 was 700 mg/kg.

Organism: Mus musculus
Assay: Mouse behavior activity was determined; S-D=Stimulant-Depressant
Type: functional, organism-based
Conditions: not given
How it was run: as §1
For `CCOC(=O)NC1=NC(c2ccc(F)cc2)CN1C` (configuration not stated), the Mouse behavior activity was “Stimulant-Depressant”. With `CCOC(=O)NC1=NCC2c3ccccc3CCN12` (configuration not stated) the Mouse behavior activity was “Stimulant-Depressant”. With `CCOc1ccccc1OCC1CNCCO1` (configuration not stated) [VILOXAZINE] the Mouse behavior activity was “Stimulant-Depressant”. With `COC(=O)NC1=NCC(c2ccccc2)N1C` (configuration not stated) the Mouse behavior activity was “Stimulant-Depressant”.

Organism: Mus musculus
Assay: Compound was evaluated for maximal electroshock antagonism (MES) against mice
Type: functional
Conditions: not given
How it was run: (§3)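 Male HLa (ICR) BR mice, groups of eight to ten, dosed ip (aqueous solution) 15 min before transcorneal electroshock (50 mA, 0.2 s). End point: abolition of tonic hind-limb extension; quantal ED50 by Litchfield-Wilcoxon.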
In the case of `CCOC(=O)NC1=NC(c2ccc(F)cc2)CN1C` (configuration not stated), the ED50 is reported as 100 mg/kg. Compound `COC(=O)NC1=NCC(c2cccc(Cl)c2)N1C` (configuration not stated) has an ED50 of 31 mg/kg. For `COC(=O)NC1=NC(c2ccccc2Br)CN1` (configuration not stated), the ED50 was 62 mg/kg. Compound `COC(=O)NC1=NC(c2cccc(Cl)c2)CN1` (configuration not stated) has an ED50 of 48 mg/kg. `CCOc1ccccc1OCC1CNCCO1` (configuration not stated) [VILOXAZINE] showed an ED50 of 17 mg/kg. Compound `CCCOC(=O)NC1=NC(c2ccccc2F)CN1C` (configuration not stated) has an ED50 of 23 mg/kg. In the case of `COC(=O)NC1=NC(c2cc(Br)ccc2Br)CN1C` (configuration not stated), the ED50 is reported as 45 mg/kg. `CCC(=O)NC1=NC(c2ccccc2)CN1` (configuration not stated) gave an ED50 of 75 mg/kg. For `COC(=O)NC1=NC(c2cc(F)ccc2F)CN1` (configuration not stated), the ED50 was 49 mg/kg. With `COC(=O)NC1=NC2c3ccccc3CC2N1` (configuration not stated) the ED50 was 44 mg/kg. `COC(=O)NC1=NC(c2cccc(Br)c2)CN1` (configuration not stated) gave an ED50 of roughly 68 mg/kg. For `COC(=O)NC1=NC(c2cc(Cl)cc(Cl)c2)CN1C` (configuration not stated), the ED50 was 44 mg/kg. `COC(=O)NC1=NCC(c2c(Cl)cccc2Cl)N1C` (configuration not stated) gave an ED50 of 22 mg/kg. `COC(=O)NC1=NC(c2cc(C)ccc2C)CN1` (configuration not stated) showed an ED50 of roughly 100 mg/kg. `CC(C)OC(=O)NC1=NC(c2cccc(Cl)c2)CN1` (configuration not stated) showed an ED50 of 79 mg/kg.

Organism: Mus musculus
Assay: Evaluated for antagonism of reserpine induced hypothermia
Type: functional
Conditions: not given
How it was run: as §2
For `COC(=O)NC1=NC(c2c(Cl)cccc2Cl)CN1C` (configuration not stated), the HYPO was less than 0.5 mg/kg. Compound `CCOC(=O)NC1=NC(c2ccc(F)cc2)CN1C` (configuration not stated) has an HYPO of less than 0.5 mg/kg. In the case of `COC(=O)NC1=NCC(c2cccc(Cl)c2)N1C` (configuration not stated), the HYPO is reported as less than 0.5 mg/kg. For `COC(=O)NC1=NC(c2cc(Br)ccc2Br)CN1C` (configuration not stated), the HYPO was less than 0.5 mg/kg. Compound `CCC(=O)NC1=NC(c2ccccc2)CN1` (configuration not stated) has an HYPO greater than 20 mg/kg. `COC(=O)NC1=NC(c2cc(F)ccc2F)CN1` (configuration not stated) gave an HYPO of less than 0.5 mg/kg.

System: not listed separately
Assay: HPLC capacity factor (k')
Type: ADME
Conditions: not given
With `CCOC(=O)NC1=NC(c2ccc(F)cc2)CN1C` (configuration not stated) the “Log k'” value was 0.48. For `COC(=O)NC1=NCC(c2cccc(Cl)c2)N1C` (configuration not stated), the “Log k'” value was 0.86. In the case of `COC(=O)NC1=NC(c2ccccc2Br)CN1` (configuration not stated), the “Log k'” value is reported as 0.47. With `COC(=O)NC1=NC(c2cccc(Cl)c2)CN1` (configuration not stated) the “Log k'” value was 0.4. For `CCCOC(=O)NC1=NC(c2ccccc2F)CN1C` (configuration not stated), the “Log k'” value was 0.87. With `COC(=O)NC1=NC(c2cc(Br)ccc2Br)CN1C` (configuration not stated) the “Log k'” value was 0.98. With `COC(=O)NC1=NC(c2ccc3c(c2)OCO3)CN1` (configuration not stated) the “Log k'” value was -0.14. With `CCC(=O)NC1=NC(c2ccccc2)CN1` (configuration not stated) the “Log k'” value was 0.17. With `COC(=O)NC1=NC(c2cc(F)ccc2F)CN1` (configuration not stated) the “Log k'” value was -0.08. In the case of `COC(=O)NC1=NC2c3ccccc3CC2N1` (configuration not stated), the “Log k'” value is reported as -1.14. For `COC(=O)NC1=NC(c2cccc(Br)c2)CN1` (configuration not stated), the “Log k'” value was 0.5. In the case of `COC(=O)NC1=NC(Cc2ccccc2)CN1` (configuration not stated), the “Log k'” value is reported as 0.12. In the case of `COC(=O)NC1=NCC(c2c(Cl)cccc2Cl)N1C` (configuration not stated), the “Log k'” value is reported as 0.54. In the case of `CCOC(=O)NC1=NC(c2cc(C)ccc2C)CN1` (configuration not stated), the “Log k'” value is reported as 0.88. With `COC(=O)NC1=NC(c2cc(C)ccc2C)CN1` (configuration not stated) the “Log k'” value was 0.58. In the case of `CC(C)OC(=O)NC1=NC(c2cccc(Cl)c2)CN1` (configuration not stated), the “Log k'” value is reported as 0.95.

Organism: Mus musculus
Assay: Mouse behavior activity was determined; Dwk= Depressant Weak
Type: functional, organism-based
Conditions: not given
How it was run: as §1
In the case of `COC(=O)NC1=NCC(c2cccc(Cl)c2)N1C` (configuration not stated), the Mouse behavior activity is reported as “Depressant - weak”. In the case of `COC(=O)NC1=NC(c2cc(Br)ccc2Br)CN1C` (configuration not stated), the Mouse behavior activity is reported as “Depressant - weak”. In the case of `CCC(=O)NC1=NC(c2ccccc2)CN1` (configuration not stated), the Mouse behavior activity is reported as “Depressant”. In the case of `COC(=O)NC1=NC(c2cccc(Br)c2)CN1` (configuration not stated), the Mouse behavior activity is reported as “Depressant - weak”.

Organism: Mus musculus
Assay: Compound was evaluated for maximal electroshock antagonism (MES) against mice; Inactive
Type: functional, organism-based
Conditions: not given
How it was run: as §3
In the case of `CN1CC(c2c(Cl)cccc2Cl)N=C1N` (configuration not stated), the ED50 is reported as “inactive”. In the case of `COC(=O)NC1=NC(c2ccc3c(c2)OCO3)CN1` (configuration not stated), the ED50 is reported as “inactive”. For `CN1C(N)=NCC1c1cccc(Cl)c1` (configuration not stated), the ED50 was “inactive”. With `COC(=O)NC1=NCC(c2ccccc2)N1C` (configuration not stated) the ED50 was “inactive”. In the case of `COC(=O)NC1=NC(C)(c2ccccc2)CN1` (configuration not stated), the ED50 is reported as “inactive”. For `CCOC(=O)NC1=NC(c2cc(C)ccc2C)CN1` (configuration not stated), the ED50 was “inactive”.
